Assay results: ChEMBL document CHEMBL4270565, “Design, synthesis and antimicrobial evaluation of propylene-tethered ciprofloxacin-isatin hybrids” (Eur J Med Chem, 2018)
In brackets after ≈: the same amount, converted by molar mass.

Test system: Pseudomonas aeruginosa
Experiment: Antibacterial activity against Pseudomonas aeruginosa ATCC 27853 after 18 to 24 hrs by two-fold serial dilution method
Assay type: functional
Conditions: not given
Summary of the method: (§1)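 Agar two-fold dilution MIC. Compounds were dissolved in 0.1 N NaOH and water, then serially diluted in melted Mueller-Hinton agar, with top concentrations starting at 128. Plates were inoculated at about 10 cfu and incubated at 35 °C for 18–24 h. MIC was taken as the lowest concentration giving 90% inhibition of growth.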
`CCO/N=C1\C(=O)N(CCCN2CCN(c3cc4c(cc3F)c(=O)c(C(=O)OCCCN3C(=O)/C(=N/OCC)c5cc(C)ccc53)cn4C3CC3)CC2)c2ccc(C)cc21` showed an MIC90 of 128 µg/mL (≈ 156 µM).

Test system: not listed separately
Experiment: Cytotoxicity against African green monkey Vero cells assessed as reduction in cell viability after 72 hrs by MTT assay
Assay type: cell-based
Conditions: chlorocebus sabaeus
Summary of the method: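 VERO cells were kept in MEM with Earle's salts and 10% FBS at 37 °C, 5% CO2. They were seeded in 96-well plates and allowed to recover for 24 h. Cells were then exposed to compounds in DMSO over a series from 1000 down to 4 for 72 h. Viability was read by MTT, and CC50 was calculated by Bliss analysis.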
For `CCO/N=C1\C(=O)N(CCCN2CCN(c3cc4c(cc3F)c(=O)c(C(=O)OCCCN3C(=O)/C(=N/OCC)c5cc(C)ccc53)cn4C3CC3)CC2)c2ccc(C)cc21`, the CC50 at 72 h was 64 µg/mL (≈ 78.1 µM).

Test system: Enterococcus faecium
Experiment: Antibacterial activity against Enterococcus faecium 13-7 after 18 to 24 hrs by two-fold serial dilution method
Assay type: functional
Conditions: not given
Summary of the method: as §1
`CCO/N=C1\C(=O)N(CCCN2CCN(c3cc4c(cc3F)c(=O)c(C(=O)OCCCN3C(=O)/C(=N/OCC)c5cc(C)ccc53)cn4C3CC3)CC2)c2ccc(C)cc21` gave an MIC90 of over 128 µg/mL.

Test system: Enterococcus faecium
Experiment: Antibacterial activity against Enterococcus faecium ATCC 700221 after 18 to 24 hrs by two-fold serial dilution method
Assay type: functional
Conditions: not given
Summary of the method: as §1
In the case of `CCO/N=C1\C(=O)N(CCCN2CCN(c3cc4c(cc3F)c(=O)c(C(=O)OCCCN3C(=O)/C(=N/OCC)c5cc(C)ccc53)cn4C3CC3)CC2)c2ccc(C)cc21`, the MIC90 was 128 µg/mL (≈ 156 µM).

Test system: Escherichia coli
Experiment: Antibacterial activity against extended-spectrum beta-lactamase harboring Escherichia coli ATCC 35218 after 18 to 24 hrs by two-fold serial dilution method
Assay type: functional
Conditions: not given
Summary of the method: (§2)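 Agar two-fold serial dilution in Mueller-Hinton agar. Strains came from the Chinese Center for Disease Control and Prevention. Compounds were dissolved in 0.1 N NaOH and water, then diluted in melted agar to final levels stepping down from 128. Plates were inoculated with bacterial cfu and incubated at 35 C for 18–24 h. MIC is the lowest concentration giving 90% growth inhibition.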
`CCO/N=C1\C(=O)N(CCCN2CCN(c3cc4c(cc3F)c(=O)c(C(=O)OCCCN3C(=O)/C(=N/OCC)c5cc(C)ccc53)cn4C3CC3)CC2)c2ccc(C)cc21` gave an MIC90 of 16 µg/mL (≈ 19.5 µM).

Test system: Klebsiella pneumoniae
Experiment: Antibacterial activity against extended-spectrum beta-lactamase deficient Klebsiella pneumoniae 15-2 after 18 to 24 hrs by two-fold serial dilution method
Assay type: functional
Conditions: not given
Summary of the method: as §1
With `CCO/N=C1\C(=O)N(CCCN2CCN(c3cc4c(cc3F)c(=O)c(C(=O)OCCCN3C(=O)/C(=N/OCC)c5cc(C)ccc53)cn4C3CC3)CC2)c2ccc(C)cc21` the MIC90 was 32 µg/mL (≈ 39 µM).

Test system: Staphylococcus epidermidis
Experiment: Antibacterial activity against methicillin-sensitive Staphylococcus epidermidis ATCC 12228 after 18 to 24 hrs by two-fold serial dilution method
Assay type: functional
Conditions: not given
Summary of the method: as §1
With `CCO/N=C1\C(=O)N(CCCN2CCN(c3cc4c(cc3F)c(=O)c(C(=O)OCCCN3C(=O)/C(=N/OCC)c5cc(C)ccc53)cn4C3CC3)CC2)c2ccc(C)cc21` the MIC90 was 32 µg/mL (≈ 39 µM).

Test system: Stenotrophomonas maltophilia
Experiment: Antibacterial activity against Stenotrophomonas maltophilia ATCC 13636 after 18 to 24 hrs by two-fold serial dilution method
Assay type: functional
Conditions: not given
Summary of the method: as §1
`CCO/N=C1\C(=O)N(CCCN2CCN(c3cc4c(cc3F)c(=O)c(C(=O)OCCCN3C(=O)/C(=N/OCC)c5cc(C)ccc53)cn4C3CC3)CC2)c2ccc(C)cc21` gave an MIC90 of 128 µg/mL (≈ 156 µM).

Test system: Staphylococcus epidermidis
Experiment: Antibacterial activity against methicillin-resistant Staphylococcus epidermidis 13-3 after 18 to 24 hrs by two-fold serial dilution method
Assay type: functional
Conditions: not given
Summary of the method: as §2
For `CCO/N=C1\C(=O)N(CCCN2CCN(c3cc4c(cc3F)c(=O)c(C(=O)OCCCN3C(=O)/C(=N/OCC)c5cc(C)ccc53)cn4C3CC3)CC2)c2ccc(C)cc21`, the MIC90 was 64 µg/mL (≈ 78.1 µM).

Test system: Enterococcus faecalis
Experiment: Antibacterial activity against Enterococcus faecalis ATCC 29212 after 18 to 24 hrs by two-fold serial dilution method
Assay type: functional
Conditions: not given
Summary of the method: as §1
`CCO/N=C1\C(=O)N(CCCN2CCN(c3cc4c(cc3F)c(=O)c(C(=O)OCCCN3C(=O)/C(=N/OCC)c5cc(C)ccc53)cn4C3CC3)CC2)c2ccc(C)cc21` gave an MIC90 of 64 µg/mL (≈ 78.1 µM).

Test system: Klebsiella pneumoniae
Experiment: Antibacterial activity against extended-spectrum beta-lactamase harboring Klebsiella pneumoniae ATCC 700603 after 18 to 24 hrs by two-fold serial dilution method
Assay type: functional
Conditions: not given
Summary of the method: as §2
`CCO/N=C1\C(=O)N(CCCN2CCN(c3cc4c(cc3F)c(=O)c(C(=O)OCCCN3C(=O)/C(=N/OCC)c5cc(C)ccc53)cn4C3CC3)CC2)c2ccc(C)cc21` showed an MIC90 of 128 µg/mL (≈ 156 µM).

Test system: Morganella morganii
Experiment: Antibacterial activity against Morganella morganii ATCC 25830 after 18 to 24 hrs by two-fold serial dilution method
Assay type: functional
Conditions: not given
Summary of the method: as §1
`CCO/N=C1\C(=O)N(CCCN2CCN(c3cc4c(cc3F)c(=O)c(C(=O)OCCCN3C(=O)/C(=N/OCC)c5cc(C)ccc53)cn4C3CC3)CC2)c2ccc(C)cc21` gave an MIC90 of 32 µg/mL (≈ 39 µM).

Test system: Klebsiella aerogenes
Experiment: Antibacterial activity against Enterobacter aerogenes ATCC 13048 after 18 to 24 hrs by two-fold serial dilution method
Assay type: functional
Conditions: not given
Summary of the method: as §1
Molecule `CCO/N=C1\C(=O)N(CCCN2CCN(c3cc4c(cc3F)c(=O)c(C(=O)OCCCN3C(=O)/C(=N/OCC)c5cc(C)ccc53)cn4C3CC3)CC2)c2ccc(C)cc21` has an MIC90 of 64 µg/mL (≈ 78.1 µM).

Test system: Mycobacterium tuberculosis
Experiment: Antimycobacterial activity against Mycobacterium tuberculosis H37Rv after 7 days
Assay type: functional
Conditions: 168 h
Summary of the method: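 Rapid direct susceptibility test in 48-well plates. Two-fold dilutions of compound from DMSO stocks were mixed with an equal volume of bacterial suspension. Medium-only wells served as growth controls and water-only wells as no-growth controls. Plates were sealed and held at 37 C in a humid box, and controls were checked at 3 days. MIC (90% growth inhibition) was read visually by high-magnification observation of the cells and re-read at 7 days.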
With `CCO/N=C1\C(=O)N(CCCN2CCN(c3cc4c(cc3F)c(=O)c(C(=O)OCCCN3C(=O)/C(=N/OCC)c5cc(C)ccc53)cn4C3CC3)CC2)c2ccc(C)cc21` the MIC90 was 50 µg/mL (≈ 61 µM).

Test system: Enterobacter cloacae
Experiment: Antibacterial activity against Enterobacter cloacae ATCC 43560 after 18 to 24 hrs by two-fold serial dilution method
Assay type: functional
Conditions: not given
`CCO/N=C1\C(=O)N(CCCN2CCN(c3cc4c(cc3F)c(=O)c(C(=O)OCCCN3C(=O)/C(=N/OCC)c5cc(C)ccc53)cn4C3CC3)CC2)c2ccc(C)cc21` showed an MIC90 of 128 µg/mL (≈ 156 µM).

Test system: Proteus mirabilis
Experiment: Antibacterial activity against Proteus mirabilis 13-1 after 18 to 24 hrs by two-fold serial dilution method
Assay type: functional
Conditions: not given
Summary of the method: as §1
In the case of `CCO/N=C1\C(=O)N(CCCN2CCN(c3cc4c(cc3F)c(=O)c(C(=O)OCCCN3C(=O)/C(=N/OCC)c5cc(C)ccc53)cn4C3CC3)CC2)c2ccc(C)cc21`, the MIC90 was 64 µg/mL (≈ 78.1 µM).

Test system: Proteus vulgaris
Experiment: Antibacterial activity against Proteus vulgaris ATCC 29905 after 18 to 24 hrs by two-fold serial dilution method
Assay type: functional
Conditions: not given
Summary of the method: as §1
`CCO/N=C1\C(=O)N(CCCN2CCN(c3cc4c(cc3F)c(=O)c(C(=O)OCCCN3C(=O)/C(=N/OCC)c5cc(C)ccc53)cn4C3CC3)CC2)c2ccc(C)cc21` gave an MIC90 of 64 µg/mL (≈ 78.1 µM).

Test system: Citrobacter freundii
Experiment: Antibacterial activity against extended-spectrum beta-lactamase harboring Citrobacter freundii ATCC 43864 after 18 to 24 hrs by two-fold serial dilution method
Assay type: functional
Conditions: not given
Summary of the method: as §2
`CCO/N=C1\C(=O)N(CCCN2CCN(c3cc4c(cc3F)c(=O)c(C(=O)OCCCN3C(=O)/C(=N/OCC)c5cc(C)ccc53)cn4C3CC3)CC2)c2ccc(C)cc21` showed an MIC90 of 64 µg/mL (≈ 78.1 µM).

Test system: Enterococcus faecalis
Experiment: Antibacterial activity against Enterococcus faecalis ATCC 51299 after 18 to 24 hrs by two-fold serial dilution method
Assay type: functional
Conditions: not given
Summary of the method: as §1
Work on `CCO/N=C1\C(=O)N(CCCN2CCN(c3cc4c(cc3F)c(=O)c(C(=O)OCCCN3C(=O)/C(=N/OCC)c5cc(C)ccc53)cn4C3CC3)CC2)c2ccc(C)cc21` yielded an MIC90 of 128 µg/mL (≈ 156 µM).

Test system: Staphylococcus aureus
Experiment: Antibacterial activity against methicillin-sensitive Staphylococcus aureus ATCC 29213 after 18 to 24 hrs by two-fold serial dilution method
Assay type: functional
Conditions: not given
Summary of the method: as §2
With `CCO/N=C1\C(=O)N(CCCN2CCN(c3cc4c(cc3F)c(=O)c(C(=O)OCCCN3C(=O)/C(=N/OCC)c5cc(C)ccc53)cn4C3CC3)CC2)c2ccc(C)cc21` the MIC90 was 64 µg/mL (≈ 78.1 µM).

Test system: Staphylococcus aureus
Experiment: Antibacterial activity against methicillin-resistant Staphylococcus aureus ATCC 33591 after 18 to 24 hrs by two-fold serial dilution method
Assay type: functional
Conditions: not given
Summary of the method: as §2
Molecule `CCO/N=C1\C(=O)N(CCCN2CCN(c3cc4c(cc3F)c(=O)c(C(=O)OCCCN3C(=O)/C(=N/OCC)c5cc(C)ccc53)cn4C3CC3)CC2)c2ccc(C)cc21` has an MIC90 of 128 µg/mL (≈ 156 µM).

Test system: Providencia rettgeri
Experiment: Antibacterial activity against Providencia rettgeri ATCC 31052 after 18 to 24 hrs by two-fold serial dilution method
Assay type: functional
Conditions: not given
Summary of the method: as §1
`CCO/N=C1\C(=O)N(CCCN2CCN(c3cc4c(cc3F)c(=O)c(C(=O)OCCCN3C(=O)/C(=N/OCC)c5cc(C)ccc53)cn4C3CC3)CC2)c2ccc(C)cc21` gave an MIC90 of 64 µg/mL (≈ 78.1 µM).

Test system: Acinetobacter calcoaceticus
Experiment: Antibacterial activity against Acinetobacter calcoaceticus ATCC 19606 after 18 to 24 hrs by two-fold serial dilution method
Assay type: functional
Conditions: not given
Summary of the method: as §1
In the case of `CCO/N=C1\C(=O)N(CCCN2CCN(c3cc4c(cc3F)c(=O)c(C(=O)OCCCN3C(=O)/C(=N/OCC)c5cc(C)ccc53)cn4C3CC3)CC2)c2ccc(C)cc21`, the MIC90 was 64 µg/mL (≈ 78.1 µM).

Test system: Escherichia coli
Experiment: Antibacterial activity against extended-spectrum beta-lactamase deficient Escherichia coli ATCC 25922 after 18 to 24 hrs by two-fold serial dilution method
Assay type: functional
Conditions: not given
Summary of the method: as §1
For `CCO/N=C1\C(=O)N(CCCN2CCN(c3cc4c(cc3F)c(=O)c(C(=O)OCCCN3C(=O)/C(=N/OCC)c5cc(C)ccc53)cn4C3CC3)CC2)c2ccc(C)cc21`, the MIC90 was 16 µg/mL (≈ 19.5 µM).

Test system: Serratia marcescens
Experiment: Antibacterial activity against Serratia marcescens ATCC 21074 after 18 to 24 hrs by two-fold serial dilution method
Assay type: functional
Conditions: not given
Summary of the method: as §1
In the case of `CCO/N=C1\C(=O)N(CCCN2CCN(c3cc4c(cc3F)c(=O)c(C(=O)OCCCN3C(=O)/C(=N/OCC)c5cc(C)ccc53)cn4C3CC3)CC2)c2ccc(C)cc21`, the MIC90 was 64 µg/mL (≈ 78.1 µM).
